Source: PubChem BioAssay AID493089 (Broad Institute, 2011)
Values joined by “and” are separate entries in the source; they are usually repeats but may differ in a detail not shown here. Equal values may be shown once. Records with an inconclusive call do not appear. Active and inactive are the calls of the source.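 Rule for the calls: active = fitted half-maximal dose no more than ten times the top valid dose tested, with signal falling; inconclusive = flat curve at 30 to 70% inhibition, or poor fit; inactive = the rest, including rising signal.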

What was measured:
[1] = growth inhibition of fluconazole-resistant C. albicans, confirmation, CaCi-2 isolate, dry powder retest, set 2 (AID 493089); details: C. albicans CaCi-2 + fluconazole growth, Alamar Blue, 48 h
Procedure, shortened: (§1)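 Material: C. albicans CaCi-2, fluconazole-resistant isolate / Medium: RPMI-based defined medium with MOPS plus 8 µg/mL fluconazole / Schedule: 48 h compound exposure, 37 °C, 90% humidity, 2 h dye / Measured by: Alamar Blue fluorescence, 1:200 final, excitation 544 nm, emission 590 nm / Read-out basis: relative growth, signal decrease as inhibition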

[2] = tested on: C. albicans CaCi-2 (fluconazole-resistant clinical isolate) + fluconazole growth, Alamar Blue, 48 h; assay: as above
Procedure, shortened: as §1

Compound | AC50 [2] | also measured
O=C(O)Cn1nc(-c2ccccc2)c2ccccc21 | – | activity change, negative = inhibition ([1]; at 12 µM (top of the series)): -10.3% (inactive)
CC1CCN(C(=O)Cn2c3ccccc3c3nc4n(c(=O)c32)CCS4)CC1 | 5130 nM | –
O=C(Cn1c2ccccc2c2nc3n(c(=O)c21)CCCS3)c1ccc(F)cc1 | – | activity change, negative = inhibition ([1]; at 12 µM (top of the series)): -21.3% (inactive)
CCN(CC)C(=O)Cn1c2ccc(F)cc2c2nc3n(c(=O)c21)CCS3 | 645 nM | –
O=C(Cn1c2ccc(F)cc2c2nc3n(c(=O)c21)CCS3)N1CCCCCC1 | 1490 nM | –
O=C(Cn1c2ccc(F)cc2c2nc3n(c(=O)c21)CCS3)N1CCCC1 | 583 nM | –
COC(=O)Cn1nc(-c2ccc(C)cc2)c2ccccc21 | 12000 nM | –
O=C(Cn1c2ccc(F)cc2c2nc3n(c(=O)c21)CCS3)N1CCCCC1 | 628 nM | –
CC1CCN(C(=O)Cn2c3ccc(F)cc3c3nc4n(c(=O)c32)CCCS4)CC1 | 2740 nM | –
O=c1c2[nH]c3ccc(F)cc3c2nc2n1CCS2 | 3410 nM | –
O=C(Cn1c2ccccc2c2nc3n(c(=O)c21)CCS3)N1CCOCC1 | 3570 nM | –
COc1ccc2c(c1)c1nc3n(c(=O)c1n2CC(=O)N1CCC(C)CC1)CCS3 | – | activity change, negative = inhibition ([1]; at 1.2 µM (top of the series)): -8.53% (inactive)
O=C(Cn1c2ccccc2c2nc3n(c(=O)c21)CCS3)N1CCCC1 | 1100 nM and 3520 nM | –
O=C(Cn1c2ccccc2c2nc3n(c(=O)c21)CCS3)N1CCCCC1 | 2150 nM | –
COC(=O)Cn1c(-c2ccccc2)nc2ccccc21 | – | activity change, negative = inhibition ([1]; at 12 µM (top of the series)): -10.6% (inactive)
O=C(Cn1c2ccccc2c2nc3n(c(=O)c21)CCS3)NCCc1ccc(Cl)cc1 | – | activity change, negative = inhibition ([1]; at 12 µM (top of the series)): -24.6% (inactive)
N#Cc1cccc(N2CCN(C(=O)c3ccc(Cl)cc3)CC2)n1 | – | activity change, negative = inhibition ([1]; at 12 µM (top of the series)): -7.37% (inactive)
CCN(CC)C(=O)Cn1c2ccccc2c2nc3n(c(=O)c21)CCS3 | 1740 nM and 2300 nM | –
COC(=O)Cn1nc(-c2ccccc2)c2ccccc21 | 2890 nM | –
COc1ccc(NC(=O)Cn2c3ccccc3c3nc4n(c(=O)c32)CCS4)cc1 | 3020 nM | –
O=c1c2[nH]c3ccccc3c2nc2n1CCS2 | 10500 nM | –
